# Calls of active or inactive are those of the source. The calls are words filed in the database; no cut-off is given here.
# Legend:
# [1] = target: T1, Neuronal acetylcholine receptor; alpha4/beta2 (Homo sapiens, UniProt P17787+P43681); experiment: Antagonist activity at (alpha4beta2)2alpha4 nAChR (unknown origin) expressed in Xenopus oocytes assessed as inhibition of acetylcholine-induced current after 2 mins by two-electrode voltage clamp assay; format: cell-based, Oocyte
# [2] = target: T1, Neuronal acetylcholine receptor; alpha4/beta2; experiment: Displacement of [3H]cytisine from human alpha4beta2 nAChR overexpressed in human SHEP cells after 75 mins by liquid scintillation spectrometric analysis; format: cell-based
# Outline: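 SH-EP1-hα4β2 membrane homogenates (30–50 µg protein) were incubated with 1 nM [3H]cytisine for 75 min at 4 °C in Tris binding saline, pH 7.0. Filtration on PEI-soaked GF/C filters, scintillation counting. Four experiments in triplicate.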
# [3] = target: T1, Neuronal acetylcholine receptor; alpha4/beta2; experiment: Antagonist activity at (alpha4beta2)2beta2 nAChR (unknown origin) expressed in Xenopus oocytes assessed as inhibition of acetylcholine-induced current after 2 mins by two-electrode voltage clamp assay; format: cell-based, Oocyte
# [4] = target: T2, Neuronal acetylcholine receptor subunit alpha-7 (Homo sapiens, UniProt P36544); experiment: Displacement of [125I]alpha-bungarotoxin from human alpha7 nAChR overexpressed in human SH-SY5Y cells at 1 mM after 120 mins by liquid scintillation spectrometric analysis; format: cell-based
# T2 sequence (P36544 whole entry): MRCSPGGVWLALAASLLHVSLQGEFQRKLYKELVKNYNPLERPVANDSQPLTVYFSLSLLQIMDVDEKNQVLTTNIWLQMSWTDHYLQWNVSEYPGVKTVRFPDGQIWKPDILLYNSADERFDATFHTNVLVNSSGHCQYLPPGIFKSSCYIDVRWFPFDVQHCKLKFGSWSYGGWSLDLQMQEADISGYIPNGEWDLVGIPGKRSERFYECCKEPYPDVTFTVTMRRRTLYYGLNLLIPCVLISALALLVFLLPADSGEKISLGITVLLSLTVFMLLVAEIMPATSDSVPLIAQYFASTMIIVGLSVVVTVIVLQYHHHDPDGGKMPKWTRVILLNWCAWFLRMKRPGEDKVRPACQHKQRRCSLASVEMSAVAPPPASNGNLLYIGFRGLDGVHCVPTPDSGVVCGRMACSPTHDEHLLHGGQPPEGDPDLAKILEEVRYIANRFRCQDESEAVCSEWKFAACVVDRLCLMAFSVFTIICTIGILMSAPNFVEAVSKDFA
# Outline: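 Membranes from SH-SY5Y-hα7 cells (30–50 µg protein) were incubated with 1 nM [125I]α-BgTx in Tris binding saline, pH 7.0, for 120 min at 25 °C. […] GF/C filtration, top test concentration 1 mM. […] Four experiments, triplicate.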
# [5] = target: T2, Neuronal acetylcholine receptor subunit alpha-7; experiment: Displacement of [125I]alpha-bungarotoxin from human alpha7 nAChR overexpressed in human SH-SY5Y cells after 120 mins by liquid scintillation spectrometric analysis; format: cell-based
# [6] = target: Nicotinic acetylcholine receptor alpha4/beta2/alpha5 (Homo sapiens, UniProt P17787+P30532+P43681); experiment: Antagonist activity at (alpha4beta2)2alpha5 nAChR (unknown origin) expressed in Xenopus oocytes assessed as inhibition of acetylcholine-induced current after 2 mins by two-electrode voltage clamp assay; format: cell-based, Oocyte
# Chain of Nicotinic acetylcholine receptor alpha4/beta2/alpha5 (P17787 whole entry): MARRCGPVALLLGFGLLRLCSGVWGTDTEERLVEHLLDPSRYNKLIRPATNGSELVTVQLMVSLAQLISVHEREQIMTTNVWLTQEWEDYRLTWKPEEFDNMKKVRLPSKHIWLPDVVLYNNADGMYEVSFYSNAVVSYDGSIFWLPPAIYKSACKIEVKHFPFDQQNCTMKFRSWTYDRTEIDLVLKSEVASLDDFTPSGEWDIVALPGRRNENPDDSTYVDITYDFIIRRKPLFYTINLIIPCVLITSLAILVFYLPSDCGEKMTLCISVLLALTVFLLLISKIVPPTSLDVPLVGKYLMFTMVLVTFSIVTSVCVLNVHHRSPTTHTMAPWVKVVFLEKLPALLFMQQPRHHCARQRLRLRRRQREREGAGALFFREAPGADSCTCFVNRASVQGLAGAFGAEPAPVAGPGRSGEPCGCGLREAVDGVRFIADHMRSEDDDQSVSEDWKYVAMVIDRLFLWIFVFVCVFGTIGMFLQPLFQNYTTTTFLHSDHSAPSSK
# Chain of Nicotinic acetylcholine receptor alpha4/beta2/alpha5 (P43681 whole entry): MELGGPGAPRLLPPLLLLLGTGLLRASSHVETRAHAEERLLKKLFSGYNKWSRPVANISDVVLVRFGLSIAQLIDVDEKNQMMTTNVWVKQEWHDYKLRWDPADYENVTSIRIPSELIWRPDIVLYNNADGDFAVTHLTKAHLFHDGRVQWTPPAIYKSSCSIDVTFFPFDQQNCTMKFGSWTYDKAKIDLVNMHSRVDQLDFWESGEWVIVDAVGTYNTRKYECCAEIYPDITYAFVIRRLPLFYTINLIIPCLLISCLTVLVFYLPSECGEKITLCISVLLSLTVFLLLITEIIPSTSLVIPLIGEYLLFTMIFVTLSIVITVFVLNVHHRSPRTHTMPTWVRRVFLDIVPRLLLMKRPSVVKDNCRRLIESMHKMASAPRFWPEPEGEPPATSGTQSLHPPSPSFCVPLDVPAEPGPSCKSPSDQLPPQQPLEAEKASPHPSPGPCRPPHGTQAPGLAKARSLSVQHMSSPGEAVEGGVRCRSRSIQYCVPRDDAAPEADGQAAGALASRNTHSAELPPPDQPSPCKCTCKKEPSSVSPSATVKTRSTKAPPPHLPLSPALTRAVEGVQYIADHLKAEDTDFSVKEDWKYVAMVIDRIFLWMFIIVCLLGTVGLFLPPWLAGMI
# Chain of Nicotinic acetylcholine receptor alpha4/beta2/alpha5 (P30532 whole entry): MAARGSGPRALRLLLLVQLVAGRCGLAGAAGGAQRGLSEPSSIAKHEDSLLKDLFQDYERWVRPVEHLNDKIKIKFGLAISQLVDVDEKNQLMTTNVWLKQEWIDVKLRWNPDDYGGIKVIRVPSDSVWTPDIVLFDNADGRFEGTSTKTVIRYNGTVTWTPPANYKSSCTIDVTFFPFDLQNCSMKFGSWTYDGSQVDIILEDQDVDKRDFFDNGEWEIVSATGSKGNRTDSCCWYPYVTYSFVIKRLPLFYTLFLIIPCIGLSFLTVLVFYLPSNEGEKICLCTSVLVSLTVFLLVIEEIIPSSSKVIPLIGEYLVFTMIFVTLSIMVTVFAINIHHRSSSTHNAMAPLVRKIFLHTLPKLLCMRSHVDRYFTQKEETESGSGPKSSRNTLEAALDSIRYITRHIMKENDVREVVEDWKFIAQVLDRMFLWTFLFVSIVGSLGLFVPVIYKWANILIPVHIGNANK
# T1 sequence (P17787 whole entry): as the sequence (P17787 whole entry) above
# T1 sequence (P43681 whole entry): as the sequence (P43681 whole entry) above
Compound,IC50 [1] [µM],IC50 [2] [µM],Ki [2] [µM],inhibition [2],IC50 [3] [µM],inhibition [4],inhibition [5],IC50 [6] [µM],IC50 [5] [µM],Ki [5] [µM]
CN1CCC[C@H]1COC(=O)c1cccc(N)c1,1.02,0.0284,0.0081,Dose-dependent effect,4.3,inactive,Dose-dependent effect,480,,
CN1CCC[C@H]1COC(=O)c1cccc([N+](=O)[O-])c1,,1.61,0.46,,,,,,464,232
CN1CCC[C@H]1COC(=O)c1ccc(Cl)cc1,95,0.0394,0.0112,Dose-dependent effect,3.6,,Dose-dependent effect,6,8.9,4.5
CN1CCC[C@H]1COC(=O)c1ccc(OCc2ccccc2)cc1,3.6,0.0042,0.0012,Dose-dependent effect,25.8,,Dose-dependent effect,17.8,2.3,1.1
CN1CCC[C@H]1COC(=O)c1ccc(Cl)nc1,,0.528,0.151,Dose-dependent effect,,,Dose-dependent effect,,58.5,29.3
CN1CCC[C@H]1COC(=O)c1ccc(OCc2ccccc2)nc1,,0.166,0.0455,,,,,,59.1,29.5
CN1CCC[C@H]1COC(=O)c1cnc2ccccc2c1,,0.759,0.217,Dose-dependent effect,,,Dose-dependent effect,,97.3,48.7
CN1CCC[C@H]1COC(=O)c1ccc(Br)cc1,,0.0784,0.0224,Dose-dependent effect,,,Dose-dependent effect,,21.1,10.5
CN1CCC[C@H]1COC(=O)c1ccccc1,313,0.0819,0.0234,Dose-dependent effect,2.5,,Dose-dependent effect,52.3,13.4,6.7
